Test [1] concerns Staphylococcus aureus. As to the kind of experiment: Antibacterial activity against methicillin-sensitive Staphylococcus aureus ATCC 29213 by plate reader analysis. It is filed as functional, organism-based. The procedure, abridged:
(§1)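 Strains from ATCC; modified CLSI broth microdilution. Samples in DMSO were serially diluted in 20% DMSO–saline and plated in duplicate. Inocula were set by adjusting OD630 to give the final target CFU/mL. Methicillin and vancomycin were positive controls, with highest test concentrations of 50 and 20 μg/mL. IC50 is the 50% growth inhibition relative to controls, from curve fitting.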

Test [2] deals with Staphylococcus aureus. As to the kind of experiment: Antibacterial activity against methicillin-resistant Staphylococcus aureus ATCC 33591 by plate reader analysis. It is filed as functional, organism-based. The method in brief:
as §1

Test [3] relates to Staphylococcus aureus. In words: Antibacterial activity against methicillin-resistant Staphylococcus aureus ATCC 1696 by plate reader analysis. It is filed as functional, organism-based. The procedure, abridged:
as §1

Test [4] concerns Staphylococcus aureus. As to the kind of experiment: Antibacterial activity against methicillin-resistant Staphylococcus aureus ATCC 1708 by plate reader analysis. It is filed as functional, organism-based. The procedure, abridged:
as §1

For test [5], the system named is Staphylococcus aureus. In words: Antibacterial activity against methicillin-resistant Staphylococcus aureus ATCC 1717 by plate reader analysis. It is filed as functional, organism-based. The procedure, abridged:
as §1

In test [6] the test system is Enterococcus faecalis. In words: Antibacterial activity against vancomycin-sensitive Enterococcus faecalis ATCC 29212 by plate reader analysis. It is filed as functional, organism-based. The procedure, abridged: as §1
Test [7] has as its system HepG2. As to the kind of experiment: Cytotoxicity against human HepG2 cells assessed as cell viability after 48 hrs by neutral red-based assay. Particulars: HepG2, 48 h. The method in brief:
(§2)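 Mammalian cell lines from ATCC: human hepatic carcinoma HepG2, pig kidney epithelial LLC-PK1, and African green monkey kidney Vero. Highest test concentration was 50 μg/mL, and doxorubicin was the positive control at up to 10 μg/mL. IC50 was taken as the concentration giving 50% growth inhibition of the mammalian cells.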

The test system of test [8] is Enterococcus faecalis. As to the kind of experiment: Antibacterial activity against low level vancomycin-resistant Enterococcus faecalis ATCC 51299 by plate reader analysis. It is filed as functional, organism-based. The method in brief:
as §1

For test [9], the system named is Enterococcus faecium. As to the kind of experiment: Antibacterial activity against vancomycin-resistant Enterococcus faecium ATCC 700221 by plate reader analysis. The test is classed as functional, organism-based. The method in brief: as §1
Test [10] relates to LLC-PK1. In words: Cytotoxicity against pig LLC-PK1 cells assessed as cell viability after 48 hrs by neutral red-based assay. Particulars: Sus scrofa, LLC-PK1, 48 h. The method in brief:
as §2

Test [11] relates to Vero. As to the kind of experiment: Cytotoxicity against African green monkey Vero cells assessed as cell viability after 48 hrs by neutral red-based assay. Particulars: Chlorocebus sabaeus. The method in brief: as §2

≈ marks a conversion by molar mass, not a printed value.

Data on six molecules can be found in ChEMBL document CHEMBL3739408, “Antibacterial Prenylated Acylphloroglucinols from Psorothamnus fremontii” (J Nat Prod, 2015).

Turning to `CC1=C2OC(C)(C)CC3OC23C(=O)C(C(=O)C(C)C)=C1O` (centres undefined), the IC50 (as a rule, the concentration needed to halve the response being measured) amounted to 10 µg/mL (≈ 34.2 µM) in test [1] and 11.1 µg/mL (≈ 38 µM) in [2].

Consider `CCC(C)C(=O)C1=C(O)C(C)=C2OC(C)(C)CC3OC23C1=O` (centres undefined), for which the figures for the IC50 in test [1] and in test [2] were 5.6 µg/mL (≈ 18.3 µM) and 6.2 µg/mL (≈ 20.2 µM), respectively.

For `COc1cccc(OC)c1C(=O)N[C@@H]1C(=O)N2[C@@H]1SC(C)(C)[C@@H]2C(=O)O` [METHICILLIN], the IC50 was 3 µg/mL (≈ 7.89 µM) in test [3]; 3.2 µg/mL (≈ 8.41 µM) in test [4]; 0.5 µg/mL (≈ 1.31 µM) in [1]; above 50 µg/mL in [2]; 26.9 µg/mL (≈ 70.7 µM) in [5].

With `CC(C)=CCC1=C2OC(C)(C)CC3OC23C(=O)C(C(=O)C(C)C)=C1O` (centres undefined), the IC50 in test [6] was 5.3 µg/mL (≈ 15.3 µM); in test [3], 8.8 µg/mL (≈ 25.4 µM); in test [4], 8.6 µg/mL (≈ 24.8 µM); in test [1] it was 2.4 µg/mL (≈ 6.93 µM); in [7] it was 31 µg/mL (≈ 89.5 µM); in test [2] it was 1.4 µg/mL (≈ 4.04 µM). Besides, the IC50 worked out at 1.6 µg/mL (≈ 4.62 µM) in [5]; 2.8 µg/mL (≈ 8.08 µM) in test [8]; 1.6 µg/mL (≈ 4.62 µM) in test [9]; 30 µg/mL (≈ 86.6 µM) in test [10]; 21 µg/mL (≈ 60.6 µM) in test [11].

Take `CN[C@@H](CC(C)C)C(=O)N[C@H]1C(=O)N[C@@H](CC(N)=O)C(=O)N[C@H]2C(=O)N[C@H]3C(=O)N[C@H](C(=O)N[C@@H](C(=O)O)c4cc(O)cc(O)c4-c4cc3ccc4O)[C@H](O)c3ccc(c(Cl)c3)Oc3cc2cc(c3O[C@H]2O[C@@H](CO)[C@H](O)[C@@H](O)[C@@H]2O[C@@H]2C[C@@](C)(N)[C@@H](O)[C@@H](C)O2)Oc2ccc(cc2Cl)[C@H]1O`: the figures for the IC50 in test [6], in test [8] and in [9] were 1.4 µg/mL (≈ 0.966 µM), 3.3 µg/mL (≈ 2.28 µM) and above 20 µg/mL, respectively.

Regarding `COc1cccc2c1C(=O)c1c(O)c3c(c(O)c1C2=O)C[C@@](O)(C(=O)CO)C[C@@H]3O[C@H]1C[C@H](N)[C@H](O)[C@H](C)O1` [DOXORUBICIN], the IC50 in test [10] is 0.5 µg/mL (≈ 0.92 µM).
